Converted amounts (≈) assume the structure as drawn.
Legend:
[1] = Inhibition of Staphylococcus aureus RnpA/RnpB-mediated tRNA cleavage after 15 mins by ethidium bromide staining based polyacrylamide gel electrophoresis
How it was run: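 RNase P reconstituted from equimolar S. aureus RnpA and rnpB; inhibition of in vitro tRNA maturation (cleavage) measured.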

HepG2 = experiment: Cytotoxicity against human HepG2 cells assessed as reduction in cell viability after 24 hrs by MTT assay; format: cell-based; settings: hepg2, 24 h
How it was run: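 Human HepG2 hepatocytes; overt cytotoxicity measured by MTT method. Value reported as the lowest concentration causing cytotoxicity.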

[2] = molecular target: T1, Ribonuclease P protein component (Staphylococcus aureus, UniProt P0A0H5); experiment: Inhibition of Staphylococcus aureus RnpA-mediated mRNA degradation after 15 to 30 mins by ethidium bromide staining based agarose gel electrophoresis
T1 sequence (P0A0H5 whole entry): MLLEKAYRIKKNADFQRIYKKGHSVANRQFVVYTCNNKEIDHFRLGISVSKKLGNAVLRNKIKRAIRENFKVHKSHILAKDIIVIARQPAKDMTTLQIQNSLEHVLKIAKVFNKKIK
How it was run: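 Recombinant S. aureus RnpA (≥97% purity) tested for inhibition of in vitro mRNA degradation.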

Staphylococcus aureus [3] = experiment: Antibacterial activity against Staphylococcus aureus UAMS-1 after 18 hrs by Mueller-Hinton broth analysis; format: functional; settings: UAMS-1, 18 h
How it was run: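 S. aureus UAMS-1, a methicillin-sensitive osteomyelitis clinical isolate, tested by CLSI broth method in 96-well format. MIC taken as the lowest compound concentration with no visible growth.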

Staphylococcus aureus [4] = experiment: Potentiation of mupirocin-induced antibacterial activity against Staphylococcus aureus UAMS-1 assessed as mupirocin MIC at 2 ug/ml by checkerboard assay (reference value: 0.125 microg/ml); format: functional
How it was run: (§1)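 Checkerboard assay: wells seeded with 1 × 10^5 CFU ml-1 S. aureus UAMS-1. Test compound in 2-fold steps (0, 0.5, 1, 2, 4, 8, 16, 32 µg/mL) crossed with mupirocin (0, 0.03125, 0.0625, 0.125 µg/mL). Plates incubated 18 h at 37 °C, then growth read. FICI = (MIC compound combined / MIC alone) + (MIC mupirocin combined / MIC mupirocin alone).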

Staphylococcus aureus [5] = experiment: Potentiation of mupirocin-induced antibacterial activity against Staphylococcus aureus UAMS-1 assessed as fractional inhibitory concentration index at 8 ug/ml by checkerboard assay; format: functional; how it was run: as §1
Staphylococcus aureus [6] = experiment: Potentiation of mupirocin-induced antibacterial activity against Staphylococcus aureus UAMS-1 assessed as fractional inhibitory concentration index at 0.5 ug/ml by checkerboard assay; format: functional; how it was run: as §1
Staphylococcus aureus [7] = experiment: Potentiation of mupirocin-induced antibacterial activity against Staphylococcus aureus UAMS-1 assessed as mupirocin MIC at 8 ug/ml by checkerboard assay (reference value: 0.125 microg/ml); format: functional; how it was run: as §1
Staphylococcus aureus [8] = experiment: Potentiation of mupirocin-induced antibacterial activity against Staphylococcus aureus UAMS-1 assessed as fractional inhibitory concentration index at 4 ug/ml by checkerboard assay; format: functional; how it was run: as §1
Staphylococcus aureus [9] = experiment: Potentiation of mupirocin-induced antibacterial activity against Staphylococcus aureus UAMS-1 assessed as mupirocin MIC at 4 ug/ml by checkerboard assay (reference value: 0.125 microg/ml); format: functional; how it was run: as §1
Staphylococcus aureus [10] = experiment: Potentiation of mupirocin-induced antibacterial activity against Staphylococcus aureus UAMS-1 assessed as fractional inhibitory concentration index at 16 ug/ml by checkerboard assay; format: functional; how it was run: as §1
Staphylococcus aureus [11] = experiment: Potentiation of mupirocin-induced antibacterial activity against Staphylococcus aureus UAMS-1 assessed as mupirocin MIC at 1 ug/ml by checkerboard assay (reference value: 0.125 microg/ml); format: functional; how it was run: as §1
Staphylococcus aureus [12] = experiment: Potentiation of mupirocin-induced antibacterial activity against Staphylococcus aureus UAMS-1 assessed as fractional inhibitory concentration index at 1 ug/ml by checkerboard assay; format: functional; how it was run: as §1

IC50 [1] [µM] | IC50 [2] [µM] | MIC (Staphylococcus aureus [3]) [µg/mL] | Structure (SMILES) | MTC (HepG2) [µg/mL] | other results
50 |  |  | CC(C)c1ccc(OCC(=O)NNC(=S)NC(=O)c2cnco2)cc1 | 64 | 
25 | 250 | 64 (≈ 170 µM) | CC(C)c1ccc(OCC(=O)NNC(=S)NC(=O)c2cccs2)cc1 | > 256 | 
40 |  |  | CC(C)c1ccc(OCC(=O)NNC(=S)NC(=O)c2ccc(Br)o2)cc1 | > 128 | MIC (Staphylococcus aureus [4]): 0.0625 µg/mL; fractional inhibitory concentration index (FICI) (Staphylococcus aureus [5]): 0.375; fractional inhibitory concentration index (FICI) (Staphylococcus aureus [6]): 0.516
395 |  |  | CC(C)c1ccc(OCC(=O)NNC(=S)NC(=O)c2ccsc2)cc1 | > 256 | 
100 |  |  | CC(C)c1ccc(OCC(=O)NNC(=S)NC(=O)c2cc3cc(Cl)ccc3[nH]2)cc1 | 256 | 
 | 50 | > 256 | COc1ccc2cc(C(=O)NC(=S)NNC(=O)COc3ccc(C(C)C)cc3)[nH]c2c1 | > 512 | 
350 | > 500 | 64 (≈ 172 µM) | CC(C)c1ccc(OCC(=O)NNC(=S)NC(=O)c2ccccc2)cc1 | 512 | 
25 | > 250 | 16 (≈ 44.4 µM) | CC(C)c1ccc(OCC(=O)NNC(=S)NC(=O)c2ccc[nH]2)cc1 | 16 | 
90 |  |  | CC(C)c1ccc(OCC(=O)NNC(=S)NC(=O)c2c[nH]c3ccccc23)cc1 | > 128 | MIC (Staphylococcus aureus [7]): 0.0625 µg/mL; fractional inhibitory concentration index (FICI) (Staphylococcus aureus [5]): 0.5
 |  |  | COc1ccc2[nH]c(C(=O)NC(=S)NNC(=O)COc3ccc(C(C)C)cc3)cc2c1 | 32 | 
 | 25 |  | CC(C)c1ccc(OCC(=O)NNC(=S)NC(=O)Cc2ccco2)cc1 | 32 | 
150 |  |  | CC(C)c1ccc(OCC(=O)NNC(=S)NC(=O)c2ccncc2)cc1 | > 512 | 
> 500 |  |  | CC(C)c1ccc(OCC(=O)NNC(=S)NC(=O)c2ccno2)cc1 | > 128 | 
26 |  | > 256 | CC(C)c1ccc(OCC(=O)NNC(=S)NC(=O)/C=C/c2cc3ccccc3o2)cc1 | 256 | 
100 |  |  | CC(C)c1ccc(OCC(=O)NNC(=S)NC(=O)c2cc3ccccc3s2)cc1 | 512 | 
25 | > 250 | 128 (≈ 311 µM) | CC(C)c1ccc(OCC(=O)NNC(=S)NC(=O)c2coc3ccccc23)cc1 | 128 | 
50 | 40 | 64 (≈ 146 µM) | CC(C)c1ccc(OCC(=O)NNC(=S)NC(=O)c2ccc(-c3ccccc3)o2)cc1 | 64 | 
< 50 |  |  | CC(C)c1ccc(OCC(=O)NNC(=S)NC(=O)c2cc3ccc(Cl)cc3[nH]2)cc1 | 32 | 
< 50 | < 50 |  | CC(C)c1ccc(OCC(=O)NNC(=S)NC(=O)c2cc3cc(F)ccc3[nH]2)cc1 | 256 | 
50 |  |  | CC(C)c1ccc(OCC(=O)NNC(=S)NC(=O)c2cc3ccccc3n2C)cc1 | > 256 | 
150 |  |  | Cc1ccoc1C(=O)NC(=S)NNC(=O)COc1ccc(C(C)C)cc1 | > 128 | 
105 |  |  | Cc1ccc(C(=O)NC(=S)NNC(=O)COc2ccc(C(C)C)cc2)o1 | > 128 | fractional inhibitory concentration index (FICI) (Staphylococcus aureus [8]): 0.5; MIC (Staphylococcus aureus [9]): 0.0312 µg/mL; fractional inhibitory concentration index (FICI) (Staphylococcus aureus [6]): 0.53
160 |  |  | CC(C)c1ccc(OCC(=O)NNC(=S)NC(=O)c2cccnc2)cc1 | > 256 | 
1 |  |  | CC(C)c1ccc(OCC(=O)NNC(=S)NC(=O)c2ccccn2)cc1 | > 128 | MIC (Staphylococcus aureus [7]): 0.0625 µg/mL; fractional inhibitory concentration index (FICI) (Staphylococcus aureus [5]): 0.5; fractional inhibitory concentration index (FICI) (Staphylococcus aureus [6]): 0.516; fractional inhibitory concentration index (FICI) (Staphylococcus aureus [10]): 0.625
150 | 250 |  | CC(C)c1ccc(OCC(=O)NNC(=S)NC(=O)c2ccoc2)cc1 | 16 | 
32 |  |  | CC(C)c1ccc(OCC(=O)NNC(=S)NC(=O)/C=C/c2ccco2)cc1 | > 256 | 
175 | 100 | 32 (≈ 68.9 µM) | Cc1cc(/C=C(/C#N)C(=O)Nc2cccc(Br)c2)c(C)n1-c1ccc(C(=O)O)cc1 | 25 | 
90 |  |  | CC(C)c1ccc(OCC(=O)NNC(=S)NC(=O)c2nc3ccccc3[nH]2)cc1 | 512 | 
0.5 |  |  | CC(C)c1ccc(OCC(=O)NNC(=S)NC(=O)c2cc3ccccc3[nH]2)cc1 | > 256 | MIC (Staphylococcus aureus [11]): 0.0625 µg/mL; fractional inhibitory concentration index (FICI) (Staphylococcus aureus [12]): 0.56

Structure (SMILES) | IC50 [1] [µM] | IC50 [2] [µM] | MIC (Staphylococcus aureus [3]) [µg/mL] | MTC (HepG2) [µg/mL] | other results
CC(C)c1ccc(OCC(=O)NNC(=S)NC(=O)c2ccco2)cc1 | 140 |  | 16 (≈ 44.3 µM) | > 128 | fractional inhibitory concentration index (FICI) (Staphylococcus aureus [8]): 0.49; MIC (Staphylococcus aureus [9]): 0.0625 µg/mL
CC(C)c1ccc(OCC(=O)NNC(=S)NC(=O)c2cc3ccccc3o2)cc1 | 1 |  | 32 (≈ 77.8 µM) | > 128 | fractional inhibitory concentration index (FICI) (Staphylococcus aureus [8]): 0.25; MIC (Staphylococcus aureus [7]): 0.0312 µg/mL; fractional inhibitory concentration index (FICI) (Staphylococcus aureus [6]): 0.508
